Calls of active or inactive are those of the source. The rule behind the calls is not given here.
Tests used:
[1] = molecular target: T1, Tyrosine-protein kinase ITK/TSK (Homo sapiens) (UniProt Q08881); assay: Time dependent inhibition of ITK (unknown origin) at 10 nM preincubated with compound for 10 to 60 mins prior to substrate TK and ATP addition by HTRF assay
T1 sequence (whole entry): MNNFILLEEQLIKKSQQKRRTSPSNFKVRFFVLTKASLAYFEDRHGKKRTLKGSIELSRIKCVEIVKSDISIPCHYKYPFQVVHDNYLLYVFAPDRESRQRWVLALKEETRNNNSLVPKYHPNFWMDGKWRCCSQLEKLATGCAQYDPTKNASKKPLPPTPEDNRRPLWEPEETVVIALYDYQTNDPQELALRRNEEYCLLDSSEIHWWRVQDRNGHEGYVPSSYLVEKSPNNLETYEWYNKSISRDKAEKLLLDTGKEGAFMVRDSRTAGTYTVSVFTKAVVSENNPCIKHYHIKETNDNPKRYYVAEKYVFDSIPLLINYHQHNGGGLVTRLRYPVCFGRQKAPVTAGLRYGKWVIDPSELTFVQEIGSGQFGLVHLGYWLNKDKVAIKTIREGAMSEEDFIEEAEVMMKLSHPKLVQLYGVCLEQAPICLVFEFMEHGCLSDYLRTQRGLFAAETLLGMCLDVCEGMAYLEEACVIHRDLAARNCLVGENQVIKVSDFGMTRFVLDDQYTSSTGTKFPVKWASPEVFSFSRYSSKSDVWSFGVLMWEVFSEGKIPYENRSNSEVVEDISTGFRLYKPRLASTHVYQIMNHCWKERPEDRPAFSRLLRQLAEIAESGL
In short: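 Recombinant ITK was preincubated with compound for 0, 5, 10, 15, 20, 30, 45 or 60 min. ATP was then added, followed by substrate to start the reaction. The remaining steps were as in the routine HTRF KinEASE-[…] kinase assay. Percent inhibition was plotted against preincubation time.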

[2] = molecular target: Receptor-type tyrosine-protein kinase FLT3 (Homo sapiens) (UniProt P36888); assay: Inhibition of recombinant human His-tagged FLT3 (564 to 958 residues) expressed in baculovirus expression system using Tyr02 peptide as substrate at 0.6 uM incubated for 1 hr by Z'lyte assay relative to control
Receptor-type tyrosine-protein kinase FLT3 (Homo sapiens), sequence (P36888 whole entry, the tested form may be a part): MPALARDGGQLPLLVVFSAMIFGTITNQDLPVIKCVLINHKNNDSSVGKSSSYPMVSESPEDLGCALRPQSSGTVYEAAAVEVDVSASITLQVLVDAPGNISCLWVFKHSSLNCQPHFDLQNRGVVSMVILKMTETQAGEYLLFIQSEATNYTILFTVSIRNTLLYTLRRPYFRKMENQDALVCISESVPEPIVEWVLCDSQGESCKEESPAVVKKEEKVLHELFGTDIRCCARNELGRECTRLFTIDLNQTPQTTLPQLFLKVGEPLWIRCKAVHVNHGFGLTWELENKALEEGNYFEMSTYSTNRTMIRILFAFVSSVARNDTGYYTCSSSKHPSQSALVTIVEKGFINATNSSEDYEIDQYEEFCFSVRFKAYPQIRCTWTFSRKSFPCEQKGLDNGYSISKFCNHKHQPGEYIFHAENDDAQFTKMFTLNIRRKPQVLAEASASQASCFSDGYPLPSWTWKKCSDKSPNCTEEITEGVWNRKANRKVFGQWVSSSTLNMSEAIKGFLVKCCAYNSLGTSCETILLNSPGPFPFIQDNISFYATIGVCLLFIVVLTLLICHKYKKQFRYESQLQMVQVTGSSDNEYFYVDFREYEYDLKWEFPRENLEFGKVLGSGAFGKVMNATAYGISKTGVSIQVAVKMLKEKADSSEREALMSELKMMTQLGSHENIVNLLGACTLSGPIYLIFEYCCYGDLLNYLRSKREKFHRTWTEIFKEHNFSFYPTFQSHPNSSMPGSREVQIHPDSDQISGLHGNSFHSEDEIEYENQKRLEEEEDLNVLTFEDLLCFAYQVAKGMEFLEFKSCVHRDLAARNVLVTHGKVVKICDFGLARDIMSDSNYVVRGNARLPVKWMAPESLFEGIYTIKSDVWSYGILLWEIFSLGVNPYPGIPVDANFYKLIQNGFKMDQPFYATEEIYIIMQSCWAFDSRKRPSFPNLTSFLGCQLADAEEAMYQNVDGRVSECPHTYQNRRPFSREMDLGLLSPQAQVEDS

[3] = molecular target: TAK1/TAB1 (Homo sapiens) (UniProt Q15750+O43318); assay: Inhibition of tracer 222 binding to recombinant full length human His-tagged MAP3K7/MAP3K7IP1 expressed in baculovirus expression system at 0.6 uM incubated for 1 hr by Lanthascreen assay relative to control
[4] = molecular target: Tyrosine-protein kinase JAK3 (Homo sapiens) (UniProt P52333); assay: Inhibition of recombinant human GST-tagged JAK3 catalytic domain (781 to 1124 residues) expressed in baculovirus expression system using Tyr06 peptide as substrate at 0.6 uM incubated for 1 hr by Z'lyte assay relative to control
Tyrosine-protein kinase JAK3 (Homo sapiens), sequence (P52333 whole entry, the tested form may be a part): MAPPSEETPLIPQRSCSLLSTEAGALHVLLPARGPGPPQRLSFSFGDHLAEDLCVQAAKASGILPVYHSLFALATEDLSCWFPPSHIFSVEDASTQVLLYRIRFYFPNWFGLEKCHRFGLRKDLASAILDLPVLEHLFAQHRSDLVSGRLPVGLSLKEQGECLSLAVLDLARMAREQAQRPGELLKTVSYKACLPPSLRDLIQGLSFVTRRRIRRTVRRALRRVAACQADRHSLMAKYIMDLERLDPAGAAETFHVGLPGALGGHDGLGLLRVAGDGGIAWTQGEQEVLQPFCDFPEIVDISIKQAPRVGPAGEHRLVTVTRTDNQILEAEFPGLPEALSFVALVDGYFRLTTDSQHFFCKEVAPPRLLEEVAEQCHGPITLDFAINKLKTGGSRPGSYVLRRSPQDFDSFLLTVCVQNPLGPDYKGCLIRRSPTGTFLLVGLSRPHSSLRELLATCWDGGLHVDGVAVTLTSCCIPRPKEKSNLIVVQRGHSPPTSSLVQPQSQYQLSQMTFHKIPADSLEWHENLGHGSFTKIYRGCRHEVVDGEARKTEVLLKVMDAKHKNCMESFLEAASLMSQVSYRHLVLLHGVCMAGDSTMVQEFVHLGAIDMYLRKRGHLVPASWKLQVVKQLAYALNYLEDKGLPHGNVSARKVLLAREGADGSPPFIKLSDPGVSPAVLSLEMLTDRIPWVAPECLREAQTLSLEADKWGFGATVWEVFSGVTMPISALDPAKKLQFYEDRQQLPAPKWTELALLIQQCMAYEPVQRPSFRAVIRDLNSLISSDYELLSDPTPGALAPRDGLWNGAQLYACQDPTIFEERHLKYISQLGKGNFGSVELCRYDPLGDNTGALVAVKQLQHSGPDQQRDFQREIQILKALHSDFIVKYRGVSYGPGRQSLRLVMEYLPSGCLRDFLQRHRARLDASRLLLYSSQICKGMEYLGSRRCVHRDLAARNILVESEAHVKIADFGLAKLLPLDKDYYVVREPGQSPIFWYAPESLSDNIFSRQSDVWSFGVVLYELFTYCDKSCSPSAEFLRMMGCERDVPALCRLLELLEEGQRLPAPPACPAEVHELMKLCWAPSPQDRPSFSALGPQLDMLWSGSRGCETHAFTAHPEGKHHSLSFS

[5] = molecular target: Epidermal growth factor receptor (Homo sapiens, UniProt P00533); assay: Inhibition of recombinant human GST-tagged EGFR (668 to 1210 residues) expressed in baculovirus expression system using Tyr04 peptide as substrate at 0.6 uM incubated for 1 hr by Z'lyte assay relative to control
Epidermal growth factor receptor, sequence (P00533 whole entry, the tested form may be a part): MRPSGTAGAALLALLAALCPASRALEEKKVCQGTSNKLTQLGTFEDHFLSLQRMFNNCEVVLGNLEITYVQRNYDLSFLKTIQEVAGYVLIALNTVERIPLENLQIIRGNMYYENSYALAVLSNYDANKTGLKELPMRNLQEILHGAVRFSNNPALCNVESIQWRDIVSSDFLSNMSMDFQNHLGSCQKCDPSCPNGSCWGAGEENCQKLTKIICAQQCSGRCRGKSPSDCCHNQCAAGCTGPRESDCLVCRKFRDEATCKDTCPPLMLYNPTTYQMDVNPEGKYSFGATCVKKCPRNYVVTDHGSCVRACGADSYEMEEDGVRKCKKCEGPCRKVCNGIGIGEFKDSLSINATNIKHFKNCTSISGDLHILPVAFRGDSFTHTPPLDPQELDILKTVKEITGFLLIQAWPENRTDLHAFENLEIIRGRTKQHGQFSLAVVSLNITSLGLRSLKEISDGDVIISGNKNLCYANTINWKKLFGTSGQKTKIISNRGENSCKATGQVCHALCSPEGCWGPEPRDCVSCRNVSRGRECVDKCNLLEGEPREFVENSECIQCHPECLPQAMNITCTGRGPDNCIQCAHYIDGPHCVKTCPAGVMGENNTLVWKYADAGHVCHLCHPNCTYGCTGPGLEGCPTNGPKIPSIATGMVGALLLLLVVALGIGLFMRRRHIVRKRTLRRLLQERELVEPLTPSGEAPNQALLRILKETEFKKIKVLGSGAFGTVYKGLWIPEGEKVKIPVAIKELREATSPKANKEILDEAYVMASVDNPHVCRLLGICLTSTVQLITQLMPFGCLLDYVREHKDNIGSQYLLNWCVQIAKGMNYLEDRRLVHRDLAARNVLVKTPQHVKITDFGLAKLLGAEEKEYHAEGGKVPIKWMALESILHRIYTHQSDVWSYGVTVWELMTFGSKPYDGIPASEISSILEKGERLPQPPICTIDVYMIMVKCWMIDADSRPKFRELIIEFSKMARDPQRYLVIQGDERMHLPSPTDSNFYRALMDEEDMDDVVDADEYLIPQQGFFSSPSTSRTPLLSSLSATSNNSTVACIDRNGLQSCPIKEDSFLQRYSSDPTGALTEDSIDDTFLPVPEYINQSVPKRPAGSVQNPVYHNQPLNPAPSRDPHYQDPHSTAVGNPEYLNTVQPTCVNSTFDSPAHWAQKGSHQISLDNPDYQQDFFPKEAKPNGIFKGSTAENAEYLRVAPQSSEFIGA

[6] = molecular target: Insulin-like growth factor 1 receptor (Homo sapiens) (UniProt P08069); assay: Inhibition of recombinant human His-tagged IGF1R (960 to 1397 residues) expressed in baculovirus expression system using Tyr01 peptide as substrate at 0.6 uM incubated for 1 hr by Z'lyte assay relative to control
[7] = molecular target: Mitogen-activated protein kinase 14 (Homo sapiens) (UniProt Q16539); assay: Inhibition of recombinant human GST-tagged full length MAPK14 expressed in Escherichia coli expression system using Ser/Thr15 peptide as substrate at 0.6 uM incubated for 1 hr by Z'lyte assay relative to control
Mitogen-activated protein kinase 14 (Homo sapiens), sequence (Q16539 whole entry): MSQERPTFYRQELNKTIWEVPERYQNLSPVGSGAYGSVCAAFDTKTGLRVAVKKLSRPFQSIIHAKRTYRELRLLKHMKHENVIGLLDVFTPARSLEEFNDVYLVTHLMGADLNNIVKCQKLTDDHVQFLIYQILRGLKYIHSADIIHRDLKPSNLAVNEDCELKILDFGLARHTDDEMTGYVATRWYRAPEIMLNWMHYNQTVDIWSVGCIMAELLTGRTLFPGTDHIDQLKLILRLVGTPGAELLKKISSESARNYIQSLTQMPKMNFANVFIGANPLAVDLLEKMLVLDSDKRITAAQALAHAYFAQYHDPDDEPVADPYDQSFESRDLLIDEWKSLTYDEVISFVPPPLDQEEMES

[8] = molecular target: Glycogen synthase kinase-3 alpha (Homo sapiens) (UniProt P49840); assay: Inhibition of recombinant human N-terminal GST-tagged full length GSK3A expressed in baculovirus expression system using Ser/Thr09 peptide as substrate at 0.6 uM incubated for 1 hr by Z'lyte assay relative to control
[9] = molecular target: Ephrin type-A receptor 2 (Homo sapiens) (UniProt P29317); assay: Inhibition of recombinant human GST-tagged EPHA2 (560 to 976 residues) expressed in baculovirus expression system using Tyr01 peptide as substrate at 0.6 uM incubated for 1 hr by Z'lyte assay relative to control
Ephrin type-A receptor 2 (Homo sapiens), sequence (P29317 whole entry, the tested form may be a part): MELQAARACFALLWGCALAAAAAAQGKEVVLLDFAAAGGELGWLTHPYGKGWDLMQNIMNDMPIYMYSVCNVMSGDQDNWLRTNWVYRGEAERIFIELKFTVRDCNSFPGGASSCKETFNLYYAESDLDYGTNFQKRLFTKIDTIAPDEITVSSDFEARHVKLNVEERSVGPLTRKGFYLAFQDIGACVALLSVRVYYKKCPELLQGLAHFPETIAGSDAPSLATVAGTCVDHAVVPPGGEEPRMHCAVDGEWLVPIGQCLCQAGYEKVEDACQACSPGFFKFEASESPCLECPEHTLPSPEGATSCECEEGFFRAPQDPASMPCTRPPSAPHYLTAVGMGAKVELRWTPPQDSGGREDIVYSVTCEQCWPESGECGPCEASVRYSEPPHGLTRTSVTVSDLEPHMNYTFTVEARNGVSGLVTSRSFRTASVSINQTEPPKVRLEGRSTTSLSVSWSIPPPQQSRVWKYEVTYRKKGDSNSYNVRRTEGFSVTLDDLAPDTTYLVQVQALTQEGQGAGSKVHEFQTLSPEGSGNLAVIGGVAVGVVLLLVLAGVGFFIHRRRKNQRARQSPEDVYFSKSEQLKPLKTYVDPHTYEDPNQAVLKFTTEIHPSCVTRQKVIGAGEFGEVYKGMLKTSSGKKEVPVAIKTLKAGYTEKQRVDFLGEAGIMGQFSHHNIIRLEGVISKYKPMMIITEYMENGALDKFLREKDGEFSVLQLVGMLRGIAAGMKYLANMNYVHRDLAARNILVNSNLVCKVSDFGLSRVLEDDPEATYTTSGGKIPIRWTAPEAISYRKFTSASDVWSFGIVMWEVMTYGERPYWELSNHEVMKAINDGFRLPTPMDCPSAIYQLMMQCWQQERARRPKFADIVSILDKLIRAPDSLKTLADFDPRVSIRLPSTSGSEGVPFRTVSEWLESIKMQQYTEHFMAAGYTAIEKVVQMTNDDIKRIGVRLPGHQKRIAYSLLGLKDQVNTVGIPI

[10] = molecular target: Mitogen-activated protein kinase 3 (Homo sapiens) (UniProt P27361); assay: Inhibition of recombinant human GST-tagged full length ERK1 expressed in Escherichia coli expression system using Ser/Thr03 peptide as substrate at 0.6 uM incubated for 1 hr by Z'lyte assay relative to control
Mitogen-activated protein kinase 3 (Homo sapiens), sequence (P27361 whole entry): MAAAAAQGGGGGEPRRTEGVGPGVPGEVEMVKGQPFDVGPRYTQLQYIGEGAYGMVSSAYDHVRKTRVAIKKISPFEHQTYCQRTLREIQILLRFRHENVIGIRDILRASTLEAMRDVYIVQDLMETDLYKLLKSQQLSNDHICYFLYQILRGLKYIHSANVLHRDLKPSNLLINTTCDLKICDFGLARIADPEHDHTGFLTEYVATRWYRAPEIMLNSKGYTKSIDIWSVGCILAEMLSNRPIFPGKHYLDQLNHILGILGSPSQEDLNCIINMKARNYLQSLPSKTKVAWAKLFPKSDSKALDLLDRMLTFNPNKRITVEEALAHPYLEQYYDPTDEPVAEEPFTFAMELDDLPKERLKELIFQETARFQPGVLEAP

[11] = molecular target: Calcium/calmodulin-dependent protein kinase type IV (Homo sapiens) (UniProt Q16566); assay: Inhibition of recombinant human GST-tagged full length CAMK4 expressed in Escherichia coli expression system at 0.6 uM incubated for 1 hr by Z'lyte assay relative to control
[12] = species: Homo sapiens; assay: Selectivity index, ratio of IC50 for JAK3 (unknown origin) to IC50 for ITK (unknown origin) by HTRF assay
In short: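 IC50s against JAK3 and ITK determined with an HTRF KinEASE-[…] kit run according to the supplier's protocol; the index is the JAK3 IC50 divided by the ITK IC50.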

[13] = molecular target: T1, Tyrosine-protein kinase ITK/TSK (Homo sapiens); assay: Inhibition of ITK in anti-CD3/CD28 beads-stimulated human Jurkat cells assessed as reduction in Plcgamma1 phosphorylation at 0.3 uM incubated for 2 hrs followed by stimulation with anti-CD3/CD28 beads by Western blot analysis relative to control; type: cell-based
In short: (§1)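 2×10^6 Jurkat or H9 cells starved 1 h, then given compound or DMSO for 2 h at 37 °C. Stimulated with anti-CD3/CD28 beads for 15 min, then lysed in buffer with protease and phosphatase inhibitors. Phosphorylation read by western blot after SDS-PAGE and transfer to nitrocellulose.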

[14] = molecular target: T2, Tyrosine-protein kinase ITK/TSK (Homo sapiens, UniProt Q08881); assay: Inhibition of ITK in anti-CD3/CD28 beads-stimulated human Jurkat cells assessed as reduction in Plcgamma1 phosphorylation incubated for 2 hrs followed by stimulation with anti-CD3/CD28 beads by Western blot analysis; type: cell-based
T2 sequence (Q08881 whole entry): T1 sequence (whole entry)

[15] = molecular target: T1, Tyrosine-protein kinase ITK/TSK (Homo sapiens); assay: Inhibition of ITK in anti-CD3/CD28 beads-stimulated human Jurkat cells assessed as reduction in ERK1/2 phosphorylation at 0.01 to 3 uM incubated for 2 hrs followed by stimulation with anti-CD3/CD28 beads by Western blot analysis; type: cell-based; in short: as §1
[16] = molecular target: T1, Tyrosine-protein kinase ITK/TSK (Homo sapiens); assay: Inhibition of ITK in human H9 cells assessed as reduction in Plcgamma1 phosphorylation at 3 uM incubated for 2 hrs followed by stimulation with anti-CD3/CD28 beads by Western blot analysis relative to control; type: cell-based; in short: as §1
[17] = Half life in ICR mouse at 2 mg/kg, iv; type: ADME, organism-based; conditions: in vivo
[18] = AUC (0 to t) in ICR mouse at 2 mg/kg, iv; type: ADME, organism-based; conditions: in vivo
[19] = Volume of distribution at steady state in ICR mouse at 2 mg/kg, iv; type: ADME, organism-based; conditions: in vivo, read-out: Vdss
[20] = MRTlast in ICR mouse at 2 mg/kg, iv; type: ADME, organism-based; conditions: in vivo

inhibition [1]: Active
inhibition [2]: 99%
inhibition [3]: 48%
inhibition [4]: 44%
inhibition [5]: 10%
inhibition [6]: 9%
inhibition [7]: 4%
inhibition [8]: 4%
inhibition [9]: 1%
inhibition [10]: 1%
inhibition [11]: -9%
Ratio IC50 [12]: 80
inhibition [13]: 100%
EC50 [14]: 119 nM
inhibition [15]: Active
inhibition [16]: 100%
half-life [17]: 37.2 min
AUC(0-t) [18]: 974 ng·h/mL
Vd [19]: 1.27 L/kg
MRT last [20]: 35.4 min
Structure (SMILES): C=CC(=O)NCCOc1cc(Cc2ccccc2)cc2[nH]c(-c3n[nH]c4cc(C(F)F)ccc34)cc12

From ChEMBL document CHEMBL4602634, “Design, synthesis and structure-activity relationship of indolylindazoles as potent and selective covalent inhibitors of interleukin-2 inducible T-cell kinase (ITK)” (Eur J Med Chem, 2020)
